Measured values as given in publication PMC4489320 (Clinical Pharmacology in Drug Development, 2014).

How the values were obtained:
healthy adults [1] = assay: Thorough QT/QTc crossover study, Holter ECG recordings; type: in vivo, human
How it was run: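 Three-period crossover in healthy adults (QTcF >450 ms excluded), with 14-day washouts and six Williams-square sequences. Dosing was placebo, a 0.1 mg/kg IV bolus over 30 s, or oral moxifloxacin 400 mg at Hour 1. ECGs came from 24-h Holter recordings read blind, with baseline the mean of −1, −0.5 and −0.25 h values. QTcI/QTcF/QTcB time-matched ddQTc was analysed by linear mixed-effect models with one-sided 95% CI.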

healthy adults [2] = assay: Treatment-emergent adverse events; type: in vivo, human; conditions: 0.1 mg/kg IV single dose
[3] = in vitro and in vivo studies; ref data on file; cited from earlier work

Molecule	number of subjects with QTcF intervals >450 but ≤480 milliseconds (healthy adults [1]; healthy subjects, single dose)	percentage of subjects with QTcF intervals >450 but ≤480 milliseconds (healthy adults [1]; healthy subjects, single dose) [%]	peak mean difference in dQTcI and dQTcF vs placebo (healthy adults [1]; moxifloxacin 400 mg oral, 2 hours after administration (Hours 3 and 4))	lower bound of ddQTcF vs placebo at prespecified timepoints (healthy adults [1]; moxifloxacin 400 mg oral, Hours 2, 3, 4 and 5)	lower bound of the one-sided 95% CI of ddQTcF vs placebo (healthy adults [1]; moxifloxacin 400 mg oral, Hours 3 to 10 (2–9 hours after moxifloxacin dosing)) [milliseconds]	effects on heart rate, PR interval, or QRS interval (healthy adults [1]; healthy subjects, 0.1 mg/kg IV single dose)	subjects with >30 milliseconds increase in QTcF (healthy adults [1]; healthy subjects, single dose)	slope of linear relationship between ddQTcF and plasma concentration (healthy adults [1]; linear mixed-effects model, P = 0.126, 90% CI (<−0.0005, 0.002), not statistically significant)	subjects with cardiac disorder TEAE (healthy adults [2])	severity of TEAEs (healthy adults [2]; healthy subjects)	metabolism [3]
COc1c(N2C[C@@H]3CCCN[C@@H]3C2)c(F)cc2c(=O)c(C(=O)O)cn(C3CC3)c12 [moxifloxacin]	five	8.3	around 12 milliseconds	above 5 milliseconds	> 5	–	–	–	–	–	–
peginesatide	0 subjects	–	–	–	–	no peginesatide-related effects	no subject	0.001	No subject	mild or moderate	negligible metabolism
